Rows were chosen to be rich in hits. Some 2.4% of all compounds tested hit in one or more screens of this group.
Neddylation inh: inhibitors of human cullin neddylation | TR-FRET cullin neddylation, biochemical | 0.58% of 360,000 active | inhibition, % at 25 µM | AID 651699 | P61081+Q13564; in the data active = inhibition above about 36%
CSN inh: inhibitors of human CSN-mediated cullin deneddylation | Q92905 | Purified CSN, SCF-Nedd8-OG deneddylation, fluorescence polarization | inhibition, % at 12.5 µM | 0.38% of 360,000 active;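 active = pattern-corrected inhibition above about 35%, with an unprinted fluorescence ratio check between 0.5 and 1.5, limit read from the data, passing the limit was not always enough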
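Material: purified human Csn5 enzyme expressed in HEK293T cells / Medium: Tris buffer pH 7.5, NaCl, DTT, Tween-20, trehalose, ovalbumin / Compound dosing: 12.5 µM single point / Schedule: 90 min incubation of compound, enzyme and substrate at room temperature / Signal: fluorescence polarization of the substrate / Control set: no-enzyme wells high, enzyme-with-substrate wells low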
TPT1 inh: blocks Candida albicans tRNA 2'-phosphotransferase; recombinant caTPT1, FP RNA substrate dephosphorylation; inhibition, % at 5 µM; 0.81% of 300,000 active;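 active = inhibition above the mean of all tested compounds plus 3 SD, set per screening campaign, cut at about 24% in these data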
HNF4A DNA FP: change in binding of human HNF4 alpha to DNA; P41235; HNF4a-FITC DNA binding, fluorescence polarization, 1 h; activity change, % at 10 µM; 0.3% of 360,000 active; in the data active = activity change above about 30%, passing the limit was not always enough
Rpn11 inh: blocks the human proteasome subunit Rpn11; human 26S proteasome, Ub4-pepOG fluorescence polarization; 20S core pre-blocked with epoxomicin; inhibition, % at 20 µM; 0.59% of 360,000 active; AID 588493;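 active = inhibition at 20 µM, scaled to each plate's controls, above about 33%, limit read from the data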
Rin1 Abl inh: blocks binding of human Rin1 to Abl; TR-FRET Rin1/Abl binding, biochemical; inhibition, % at 7.35 µM; AID 588664; 0.4% of 360,000 active; in the data active = inhibition above about 5%, passing the limit was not always enough
Rpn11 confirm: Rpn11 inhibition confirmation, single concentration; shares compounds with Rpn11 inh; purified human 26S proteasome, Ub4-pepOG fluorescence polarization; proteasome pretreated with epoxomicin; inhibition, % at 20 µM; 29% of 1,900 active; AID 602318
MMP-2 counter: counter-screen for RPN11 inhibitors: inhibition of human MMP-2. shares compounds with Rpn11 inh. recombinant MMP-2, FRET peptide cleavage fluorescence. inhibition, % at 20 µM. 4% of 1,900 active. AID 602330;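 also: human MMP-2 activated beforehand with APMA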
Thrombin FP: thrombin (bovine) inhibition counter-screen | shares compounds with Rpn11 inh | bovine thrombin cleavage of Ub4-pepOG, fluorescence polarization | inhibition, % at 20 µM | 13% of 1,900 active | AID 602333;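 active = mean inhibition at least 40% at 20 µM, or signal 3 deviations below plate average, so some actives read negative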
Target sequence (P00735 whole entry, looked up): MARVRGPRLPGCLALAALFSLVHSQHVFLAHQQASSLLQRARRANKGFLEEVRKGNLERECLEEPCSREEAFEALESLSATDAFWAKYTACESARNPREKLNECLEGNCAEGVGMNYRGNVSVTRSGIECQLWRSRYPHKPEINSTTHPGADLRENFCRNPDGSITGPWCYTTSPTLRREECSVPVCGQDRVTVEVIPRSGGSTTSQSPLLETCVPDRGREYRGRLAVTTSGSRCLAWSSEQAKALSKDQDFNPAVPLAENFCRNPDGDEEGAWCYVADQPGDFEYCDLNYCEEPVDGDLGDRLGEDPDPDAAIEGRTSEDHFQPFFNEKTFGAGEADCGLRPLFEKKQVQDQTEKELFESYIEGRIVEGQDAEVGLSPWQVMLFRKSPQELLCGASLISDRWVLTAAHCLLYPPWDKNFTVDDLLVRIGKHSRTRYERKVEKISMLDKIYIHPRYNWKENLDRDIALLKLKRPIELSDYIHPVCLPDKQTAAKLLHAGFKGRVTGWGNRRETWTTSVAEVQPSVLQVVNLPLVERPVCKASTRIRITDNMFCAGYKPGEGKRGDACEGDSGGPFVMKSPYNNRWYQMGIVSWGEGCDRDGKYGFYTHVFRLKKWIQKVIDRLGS
A number is an active result; 0 = inactive; - = no result given. Rule as the data show it, unless noted: active = inhibition above about 40%; inactive = the rest.

SMILES	Neddylation inh	CSN inh	TPT1 inh	HNF4A DNA FP	Rpn11 inh	Rin1 Abl inh	Rpn11 confirm	MMP-2 counter	Thrombin FP
Oc1ccc(C=NN=C2c3ccccc3-c3ccccc32)c(O)c1	0	0	-	0	74	0	58	0	49
COc1ccc(N=Nc2ccc(O)c3ncccc23)cc1	0	0	0	0	0	0	-	-	-
C=CCn1c(/N=C/c2ccc(OC)cc2)nc2ccccc21	0	0	0	0	0	0	-	-	-
Cc1cccc(NC(=O)CSc2ccc3nnc(-c4cccnc4)n3n2)c1	0	0	0	0	0	0	-	-	-
O=C(CCN1C(=O)/C(=C/C=C/c2ccccc2)SC1=S)Nc1nc2ccccc2s1	0	0	0	0	54.3	0	0	0	0
COc1c(/C=C2\SC(=Nc3ccccc3Cl)NC2=O)cccc1[N+](=O)[O-]	0	0	0	0	0	0	-	-	-
Cc1ccc(CNC(=O)C2CCC(=O)N(CC3CCCCC3)C2)o1 (stereo not drawn)	0	0	0	0	0	0	-	-	-
Cc1ccc(C)c(NC(=O)C(OC(=O)c2ccc(NC(=O)CC#N)cc2)c2ccccc2)c1 (stereo not drawn)	0	0	0	0	0	0	-	-	-
O=C(NCCN1CCCOC1=O)C(=O)NCCN1CCCOC1=O	0	0	0	0	0	0	-	-	-
CCN(C(=O)C1CCCN(c2ncnc3c2nc2n3CCCCC2)C1)c1cccc(Cl)c1 (stereo not drawn)	0	0	0	0	0	0	-	-	-
COC(=O)c1sc(N2C(=O)C(O)=C(C(=O)c3ccc(C)o3)C2c2cccs2)nc1C (stereo not drawn)	0	0	0	0	48.6	0	0	0	0
N#CCSc1ccccc1NC(=O)COc1ccc(-c2nnco2)cc1	0	0	-	0	40	0	0	0	0
CCc1ccc(OCC(=O)Nc2ccc(-c3nc4ccccc4o3)c(O)c2)cc1	0	0	0	0	128	0	0	0	0
O=C(Nc1ccncc1)c1sc2ccccc2c1Cl	0	0	0	0	0	0	-	-	-
COc1ccc(/C=C/C(=O)c2c(C)cc(C)[nH]c2=O)c2ccccc12	0	0	0	0	43.6	0	0	0	0
CCCCCCCCCCCCCCCC[n+]1ccc(C(N)=O)cc1	0	0	0	0	67.2	0	0	0	0
CCOC(=O)c1nnc2cc(-c3ccccc3)nn2c1C	0	0	0	0	45.5	0	0	0	0
O=C1CCCN1CCCNc1nc2c(S(=O)(=O)c3ccccc3)nnn2c2ccc(Cl)cc12	-	0	0	0	44.4	0	0	0	0
O=C(Nc1ccc(S(=O)(=O)Nc2ccccc2)cc1)C1COc2ccccc2O1 (stereo not drawn)	0	0	0	0	62.5	0	0	0	0
COc1ccc(CCn2c(N)c(C(=O)NCc3ccco3)c3nc4ccccc4nc32)cc1	-	0	0	0	41	0	0	0	0
Cc1ccc(NC(=O)Nc2nnc(-c3ccncc3)s2)cc1C	0	0	0	0	0	0	-	-	-
Cc1cc(NC(=O)CCC(=O)N(c2ccccc2)C(C(=O)NC2CCCC2)c2ccccc2)no1 (stereo not drawn)	0	0	0	0	44	0	0	0	0
COC(=O)c1ccc(NC(CC(C)C)C(=O)OC)c([N+](=O)[O-])c1 (stereo not drawn)	0	0	0	0	0	0	-	-	-
COc1ccc(OCC(=O)Nc2cccc(-c3nc4ccccc4o3)c2)cc1	0	0	0	0	0	0	-	-	-
CN(CC(=O)Nc1ccc(F)c(F)c1F)C(=O)CCc1nc2sc3c(c2c(=O)[nH]1)CCCC3	0	0	0	0	45	0	59	0	0
SMILES	Neddylation inh	CSN inh	TPT1 inh	HNF4A DNA FP	Rpn11 inh	Rin1 Abl inh	Rpn11 confirm	MMP-2 counter	Thrombin FP
O=C1CSC(=S)N1N=Cc1c[nH]c2ccc(Br)cc12	0	0	-	0	61	0	0	0	0
COC(=O)C1=C(O)/C(=C\c2ccc(OCC(=O)Nc3ccccc3OC)cc2)N=C1C	0	0	0	0	0	0	-	-	-
Cc1ccc(C(=O)N2CCCC(CCC(=O)N3CCN(c4ccccn4)CC3)C2)cn1 (stereo not drawn)	0	0	0	0	0	0	-	-	-
C[C@H](NC(=O)c1ccco1)C(=O)NC1CCCCCC1	0	0	-	0	0	0	-	-	-
CC(C)n1ncc2c(C(=O)Nc3ccc(S(N)(=O)=O)cc3)cc(C3CC3)nc21	0	113	-	0	79	0	90	0	0
Cc1ccccc1N1CC(=O)N(c2ccccc2C)CC1=O	0	0	0	0	0	0	-	-	-
CC(=O)c1sc2nc(CSc3nncn3C)[nH]c(=O)c2c1C	0	0	0	0	44	0	0	0	0
CCC(C)(C)NC(=O)Cc1ccc(OC)c(OC)c1	0	0	0	0	138	0	0	0	0
O=C(Cn1cc(C(=O)C2CC2)c2ccccc21)NCc1ccc2c(c1)OCO2	0	0	0	0	0	0	-	-	-
COc1ccc(OCCNC(=O)c2ccc(C)cc2)cc1	0	0	0	0	40.0	0	0	0	0
COc1ccc(C(=O)COC(=O)c2cc(S(=O)(=O)NCc3ccccc3)ccc2O)cc1	0	0	0	0	0	0	-	-	-
CSc1ccc(/C=C2\C(=N)N3N=C(CC(=O)N4CCCCC4)SC3=NC2=O)cc1	0	0	0	0	51.7	0	0	0	0
CCN1CCCC1CNC(=O)Cn1cc(C)c(=O)[nH]c1=O (stereo not drawn)	0	0	-	0	0	0	-	-	-
COc1ccc2[nH]cc(C=O)c2c1	0	0	0	0	0	0	-	-	-
O=C(NCc1ccncc1)[C@@H]1CCCN1C(=O)[C@@H]1CCCN1C(=O)c1ccccc1Cl	0	0	-	0	-	-	-	-	-
COC(=O)c1cc(COc2ccc3oc(C)c(C(=O)OC)c3c2)c(C)o1	0	0	0	0	0	0	-	-	-
CCOC(=O)c1c(NC(=O)CSc2nc3cccnc3n2C)sc(C(C)=O)c1C	0	0	0	0	35	0	0	0	0
O=c1c2ccccc2c(C=NCc2ccccn2)c(O)n1-c1ccccc1	0	0	0	0	49	0	0	0	0
Cc1csc(NS(=O)(=O)c2cccc([N+](=O)[O-])c2)n1	0	0	0	0	0	0	-	-	-
CCN(CC)S(=O)(=O)c1ccc(NC(=O)CCN2C(=O)C3CC=CCC3C2=O)cc1 (stereo not drawn)	0	0	-	0	0	0	-	-	-
O=C(COC(=O)/C=C/c1ccccc1)NCC1CCCO1 (stereo not drawn)	0	0	0	0	0	0	-	-	-

Assay outcomes as filed in PubChem.
